The results in this text go back to ChEMBL document CHEMBL1177741, “Cardiac glycosides from Antiaris toxicaria with potent cardiotonic activity” (J Nat Prod, 2010).

Molecules are shown by their SMILES.

Series [1] in a line: Safety index, ratio of arrhythmogenic concentration to minimum positive inotropic effective concentration causing myocardial contraction in guinea pig left atrial muscles. The class given is toxicity, tissue-based, Cavia porcellus, Muscle tissue. As to conditions: for selectivity ratio: isolated left atrial muscles. Summed up: (§1)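 Paced guinea pig left atrial or right ventricular strips (1 g tension, 2 Hz) received cumulative drug addition. The lowest concentration raising contraction (PIECmin) and the concentration inducing arrhythmia were both recorded. Safety index was calculated as the ratio of the arrhythmogenic concentration to PIECmin.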

A short description of series [2]: Safety index, ratio of arrhythmogenic concentration to minimum positive inotropic effective concentration causing myocardial contraction in guinea pig right ventricular muscles. The class given is toxicity, tissue-based, Cavia porcellus, Muscle tissue. Conditions: for selectivity ratio: isolated right ventricular muscles. The method, boiled down:
as §1

Series [3] in a line: Cardiotonic activity in guinea pig left atrial muscles assessed as minimum positive inotropic effective concentration causing myocardial contraction. Format: functional, Cavia porcellus, Muscle tissue. The method, boiled down:
(§2)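 Guinea pig left atrial or right ventricular strips were perfused with Tyrode's solution, held at 1 g tension and paced at 2 Hz (2 ms, twice threshold). After about 60 min stabilisation, drug was added cumulatively. PIECmin was recorded as the lowest concentration that increased myocardial contraction.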

Series [4] is described as follows: Cardiotonic activity in guinea pig right ventricular muscles assessed as minimum positive inotropic effective concentration causing myocardial contraction. Format: functional, Cavia porcellus, Muscle tissue. The method, boiled down: as §2
Series [5] can be described thus: Cardiotonic activity in guinea pig right ventricular muscles assessed as maximum positive inotropic effective concentration causing myocardial contraction relative to basal level. The class given is functional, Cavia porcellus, Muscle tissue. The method, boiled down:
(§3)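 Isolated left atrial or right ventricular strips from adult guinea pigs (300–500 g; pentobarbital 25 mg/kg i.p.; heart retrogradely perfused with Tyrode's, pH not stated). Tissue held at 1 g tension, paced at 2 Hz (2 ms pulses, twice threshold), stabilised about 60 min, then given cumulative drug additions. Maximal inotropic effect taken at the concentration just before arrhythmia onset.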

The nature of series [6]: Cardiotonic activity in guinea pig left atrial muscles assessed as maximum positive inotropic effective concentration causing myocardial contraction relative to basal level. The class given is functional, Cavia porcellus, Muscle tissue. Summed up: as §3

In the case of `C[C@H]1O[C@H](O[C@H]2CC[C@]3(C=O)[C@H]4C[C@@H](O)[C@]5(C)[C@@H](C6=CC(=O)OC6)CC[C@]5(O)[C@@H]4CC[C@]3(O)C2)[C@H](O)[C@H](O)[C@H]1O`, the selectivity ratio in series [1] stood at 10; in series [2], 15. The Activity in series [3] came to 0.5 µM; in series [4], 2 µM; in series [5], 200%; in series [6] it was 220%.

`C[C@@H]1O[C@H](O[C@H]2CC[C@]3(C=O)[C@H]4C[C@@H](O)[C@]5(C)[C@@H](C6=CC(=O)OC6)CC[C@]5(O)[C@@H]4CC[C@]3(O)C2)[C@H](O)[C@H](O)[C@H]1O`: the selectivity ratio in series [1] amounted to 10; in series [2], 15. In addition, the Activity in series [3] was 1 µM; in series [4], 2 µM; in series [5], 250%; in series [6], 243%.

Regarding `CO[C@H]1[C@@H](O[C@H]2CC[C@]3(C=O)[C@H]4CC[C@]5(C)[C@@H](C6=CC(=O)OC6)CC[C@]5(O)[C@@H]4CC[C@]3(O)C2)O[C@H](C)[C@@H](O)[C@H]1O` (stereo in doubt; 18) [STROPHATHOJAVOSIDE], the Ratio in series [1] is on record as 10. The selectivity ratio in series [2] amounted to 5. The Activity in series [3] came out at 0.25 µM; in series [4] it was 1 µM; in series [5] it was 200%; in series [6], 567%.

With `CO[C@H]1[C@@H](O[C@H]2CC[C@]3(C=O)[C@H]4CC[C@]5(C)[C@@H](C6=CC(=O)OC6)CC[C@]5(O)[C@@H]4CC[C@]3(O)C2)O[C@H](C)[C@@H](O)[C@H]1O` (stereo in doubt; 20) [STROPHATHOJAVOSIDE], the Ratio in series [1] worked out at 2.5; in series [2], 4. For the same molecule, the Activity stood at 0.5 µM in series [3], 0.5 µM in series [4], 350% in series [5] and 225% in series [6].

As for `C[C@H]1O[C@H](O[C@H]2CC[C@]3(C=O)[C@H]4C[C@@H](O)[C@]5(C)[C@@H](C6=CC(=O)OC6)CC[C@]5(O)[C@@H]4CC[C@]3(O)C2)[C@H](O)[C@H](O)[C@@H]1O` [ANTIALLOSIDE], the selectivity ratio in series [1] stood at 80. For the same molecule, the Activity in series [3] turned out to be 0.25 µM; in series [6] it was 350%.

As to `C[C@]12[C@H](O)C[C@H]3[C@@H](CC[C@]4(O)CCCC[C@]34C=O)[C@@]1(O)CC[C@@H]2C1=CC(=O)OC1` [ANTIARIGENIN], the selectivity ratio in series [1] is 20. Moreover, the Activity in series [3] was 0.05 µM; in series [6] it was 121%.

On to `C[C@H]1O[C@@H](O[C@H]2CC[C@]3(C)[C@H]4CC[C@]5(C)[C@@H](C6=CC(=O)OC6)CC[C@]5(O)[C@@H]4CC[C@]3(O)C2)[C@H](O)[C@H](O)[C@H]1O` [ANTIAROSIDE A], for which the selectivity ratio in series [1] was found to be 4.3; in series [2], 2. In addition, the Activity was 0.1 µM in series [3], 0.083 µM in series [4], 150% in series [5] and 158% in series [6].

Turning to `C[C@@H]1O[C@@H](O[C@H]2CC[C@@]3(CO)[C@H](CC[C@@H]4[C@@H]3CC[C@]3(C)[C@@H](C5=CC(=O)OC5)CC[C@]43O)C2)[C@H](O)[C@H](O)[C@H]1O[C@@H]1O[C@H](CO)[C@@H](O)[C@H](O)[C@H]1O` [ANTIAROSIDE B], the selectivity ratio is 5 in series [1] and 100 in series [2]. Also, the Activity in series [3] was found to be 0.38 µM; in series [4], 0.075 µM; in series [5] it was 382%; in series [6], 373%.

For the molecule `C[C@@H]1O[C@H](O[C@@H]2CC[C@]3(C=O)[C@H]4CC[C@]5(C)[C@@H](C6=CC(=O)OC6)CC[C@]5(O)[C@@H]4CC[C@]3(O)C2)[C@H](O)[C@H](O)[C@H]1O` [ANTIAROSIDE C], the results for the selectivity ratio in series [1] and in series [2] were 15 and 9.7, respectively. Besides, the Activity is 2.75 µM in series [3], 4 µM in series [4], 229% in series [5] and 208% in series [6].

In the case of `C[C@@H]1O[C@H](O[C@H]2CC[C@@]3(C(=O)O)[C@H](CC[C@@H]4[C@@H]3CC[C@]3(C)[C@@H](C5=CC(=O)OC5)CC[C@]43O)C2)[C@H](O)[C@H](O)[C@H]1O` [ANTIAROSIDE E], the selectivity ratio in series [1] was determined as 10; in series [2] it was 7.7. For the same molecule, the Activity came out at 0.42 µM in series [3], 1.33 µM in series [4], 230% in series [5] and 264% in series [6].

As to `C[C@@H]1O[C@H](O[C@H]2CC[C@@]3(C(=O)O[C@@H]4O[C@H](CO)[C@@H](O)[C@H](O)[C@H]4O)[C@H](CC[C@@H]4[C@@H]3CC[C@]3(C)[C@@H](C5=CC(=O)OC5)CC[C@]43O)C2)[C@H](O)[C@H](O)[C@H]1O` [ANTIAROSIDE F], the results for the selectivity ratio in series [1] and in series [2] were 6 and 5.8, respectively. Also, the Activity in series [3] is 1.42 µM; in series [4] it was 3.17 µM; in series [5] it was 618%; in series [6], 140%.

Regarding `C[C@@H]1O[C@H](O[C@H]2CC[C@]3(C(=O)O)[C@H]4C[C@@H](O)[C@]5(C)[C@@H](C6=CC(=O)OC6)CC[C@]5(O)[C@@H]4CC[C@]3(O)C2)[C@H](O)[C@H](O)[C@H]1O` [ANTIAROSIDE G], the results for the selectivity ratio in series [1] and in series [2] were 13 and 20.7, respectively. Besides, the Activity in series [3] stood at 3.75 µM; in series [4] it was 3.67 µM; in series [5], 221%; in series [6], 419%.

Regarding `C[C@H]1O[C@H](O[C@H]2CC[C@]3(C(=O)O)[C@H]4C[C@@H](O)[C@]5(C)[C@@H](C6=CC(=O)OC6)CC[C@]5(O)[C@@H]4CC[C@]3(O)C2)[C@H](O)[C@H](O)[C@H]1O` [ANTIAROSIDE H], the selectivity ratio is 7.5 in series [1] and 9.7 in series [2]. Also, the Activity in series [3] came to 7.5 µM; in series [4], 8.33 µM; in series [5] it was 260%; in series [6], 144%.

On to `C[C@@H]1O[C@H](O[C@H]2CC[C@@H]3[C@H]4CC[C@]5(C)[C@@H](C6=CC(=O)OC6)CC[C@]5(O)[C@@H]4CC[C@]3(O)C2)[C@H](O)[C@H](O)[C@H]1O` [ANTIAROSIDE I], for which the results for the selectivity ratio in series [1] and in series [2] were 6.7 and 10.7, respectively. The Activity worked out at 0.83 µM in series [3], 0.67 µM in series [4], 1246% in series [5] and 562% in series [6].

`C[C@]12CC[C@H](O)C[C@@]1(O)CC[C@@H]1[C@@H]2CC[C@]2(C)[C@@H]([C@]3(O)COC(=O)C3)CC[C@]12O` [ANTIAROTOXININ A]: the selectivity ratio in series [1] came out at 1000. Moreover, the values for the Activity in series [3] and in series [6] were 0.1 µM and 367%, respectively.

For `C[C@@H]1O[C@@H](O[C@H]2CC[C@]3(C=O)[C@H]4CC[C@]5(C)[C@@H](C6=CC(=O)OC6)CC[C@]5(O)[C@@H]4CC[C@]3(O)C2)[C@H](O)[C@H](O)[C@H]1O` [CONVALLATOXIN], the selectivity ratio turned out to be 10 in series [1] and 8 in series [2]. Further, the Activity in series [3] was determined as 0.1 µM; in series [4], 0.125 µM; in series [5], 300%; in series [6] it was 467%.

Regarding `C[C@@H]1O[C@H](O[C@H]2CC[C@]3(CO)[C@H]4CC[C@]5(C)[C@@H](C6=CC(=O)OC6)CC[C@]5(O)[C@@H]4CC[C@]3(O)C2)[C@H](O)[C@H](O)[C@H]1O` [CONVALLATOXOL], the selectivity ratio in series [1] stood at 5; in series [2] it was 20. For the same molecule, the Activity in series [3] came out at 0.1 µM; in series [4], 0.25 µM; in series [5] it was 625%; in series [6] it was 138%.

In the case of `C[C@@H]1O[C@@H](O[C@H]2CC[C@]3(C=O)[C@H]4CC[C@]5(C)[C@@H](C6=CC(=O)OC6)CC[C@]5(O)[C@@H]4CC[C@]3(O)C2)[C@H](O)[C@H](O)[C@H]1O[C@@H]1O[C@H](CO)[C@@H](O)[C@H](O)[C@H]1O` [CONVALLOSIDE], the selectivity ratio in series [1] was 20; in series [2] it was 9. For the same molecule, the Activity came to 0.25 µM in series [3], 1 µM in series [4], 292% in series [5] and 443% in series [6].

`CO[C@H]1[C@@H](O[C@H]2CC[C@]3(C=O)[C@H]4C[C@@H](O)[C@]5(C)[C@@H](C6=CC(=O)OC6)CC[C@]5(O)[C@@H]4CC[C@]3(O)C2)O[C@H](C)[C@@H](O)[C@@H]1O` [TOXICARIOSIDE B]: the selectivity ratio in series [1] is 10. The Activity amounted to 0.1 µM in series [3] and 163% in series [6].
